Results as given in ChEMBL document CHEMBL3102705, “Design, synthesis and investigation on the structure-activity relationships of N-substituted 2-aminothiazole derivatives as antitubercular agents” (Eur J Med Chem, 2014).
Values after ≈ are worked out from the molar mass of the structure shown.

Tests used:
[1] = test system: Mycobacterium tuberculosis; assay: Antitubercular activity against Mycobacterium tuberculosis H37Rv ATCC 27294 assessed as growth inhibition after 16 to 24 hrs by microplate-Alamar Blue assay; type: functional
Outline: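 MIC against M. tuberculosis H37Rv (ATCC 27294), actively replicating, by microplate Alamar Blue assay.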

[2] = test system: Vero; assay: Cytotoxicity against African green monkey Vero cells assessed as cell viability after 72 hrs by MTS assay; type: cell-based; settings: Chlorocebus sabaeus
Outline: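 Value reported as an IC50 against Vero cells.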

[3] = test system: Mycobacterium tuberculosis; assay: Ratio of MIC for Mycobacterium tuberculosis H37Rv ATCC 27294 expressing Vibrio harveyii luciferase gene with acetamidase promoter by low-oxygen recovery assay to MIC for Mycobacterium tuberculosis H37Rv ATCC 27294 by microplate-Alamar Blue assay; type: functional
[4] = test system: Mycobacterium tuberculosis; assay: Antitubercular activity against recombinant Mycobacterium tuberculosis H37Rv ATCC 27294 expressing Vibrio harveyii luciferase gene with acetamidase promoter assessed as reduction of metabolic recovery after 10 days by low-oxygen recovery assay; type: functional; settings: H37Rv ATCC 27294, 240 h
Outline: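 Low oxygen recovery assay on H37Rv (ATCC 27294), used as an in vitro model of nonreplicating persistent M. tuberculosis. Each MIC is a single measurement.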

[5] = Selectivity index, ratio of IC50 for African green monkey Vero cells to MIC for Mycobacterium tuberculosis H37Rv ATCC 27294; type: toxicity, cell-based; settings: read-out: Selectivity Index
Outline: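 Selectivity index calculated as the Vero cell cytotoxicity IC50 divided by the MABA MIC against H37Rv. Cytotoxicity was measured on Vero cells.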

Cc1ccc(Nc2nc(C)cs2)cc1
MIC [1]: > 128 µM

COc1ccc(-c2csc(Nc3ccc(C)cc3)n2)cc1
IC50 [2]: > 128 µM
Ratio [3]: 2
MIC [4]: 31.8 µM
MIC [1]: 13 µM (≈ 3.85 µg/mL)

Clc1cc(Cl)cc(Nc2nc(-c3ccccc3)c(Cc3ccccc3)s2)c1
IC50 [2]: 82.7 µM
MIC [1]: 20 µM (≈ 8.23 µg/mL)

Fc1ccc(C(F)(F)F)cc1-c1csc(N(Cc2ccccc2)c2cc(Cl)cc(Cl)c2)n1
MIC [1]: > 128 µM

Clc1cc(Cl)cc(Nc2nc3c(s2)Cc2ccccc2-3)c1
MIC [1]: > 128 µM

Fc1ccc(Nc2nc3c(s2)Cc2ccccc2-3)cc1
MIC [1]: > 128 µM

Clc1cc(Cl)cc(Nc2nc3c(s2)-c2ccccc2C3)c1
MIC [1]: > 128 µM

Clc1cc(Cl)cc(Nc2nc3c(s2)CCc2ccccc2-3)c1
MIC [1]: 43.3 µM (≈ 15 µg/mL)

Fc1ccc(C(F)(F)F)cc1-c1csc(NC2CCCCC2)n1
MIC [1]: 30.3 µM (≈ 10.4 µg/mL)

Cc1ccc(Nc2ncc(-c3ccccc3)s2)cc1
MIC [1]: > 128 µM

CN(C)c1nc(-c2cc(C(F)(F)F)ccc2F)cs1
MIC [1]: > 128 µM

Fc1ccc(C(F)(F)F)cc1-c1csc(N2CCCCC2)n1
MIC [1]: 56.5 µM (≈ 18.7 µg/mL)

CC(=O)N1CCN(c2nc(-c3cc(C(F)(F)F)ccc3F)cs2)CC1
MIC [1]: 118 µM (≈ 44 µg/mL)

Cc1ccc2c(ccn2-c2nc(-c3cc(C(F)(F)F)ccc3F)cs2)c1
MIC [1]: > 128 µM

Cc1ccc(C(=O)Nc2nc(-c3cc(C(F)(F)F)ccc3F)cs2)cc1
MIC [1]: > 128 µM

Cc1ccc(CNc2nc(-c3cc(C(F)(F)F)ccc3F)cs2)cc1
MIC [1]: > 128 µM

Fc1ccc(C(F)(F)F)cc1-c1csc(Nc2ccncc2)n1
MIC [1]: > 128 µM

Cc1ccc(Nc2nc(-c3cc(C(F)(F)F)ccc3F)cs2)cc1
selectivity ratio [5]: 3.4
IC50 [2]: 92.4 µM
MIC [1]: 27.5 µM (≈ 9.69 µg/mL)

Cc1ccc(N(C)c2nc(-c3cc(C(F)(F)F)ccc3F)cs2)cc1
IC50 [2]: > 128 µM
MIC [1]: 31.7 µM (≈ 11.6 µg/mL)

Cc1cccc(Nc2nc(-c3cc(C(F)(F)F)ccc3F)cs2)c1
MIC [1]: 29.8 µM (≈ 10.5 µg/mL)

Cc1ccccc1Nc1nc(-c2cc(C(F)(F)F)ccc2F)cs1
MIC [1]: 35.1 µM (≈ 12.4 µg/mL)

Fc1ccc(C(F)(F)F)cc1-c1csc(Nc2ccc(Cl)cc2)n1
selectivity ratio [5]: 2.4
IC50 [2]: 46.6 µM
Ratio [3]: 2
MIC [4]: 31.5 µM
MIC [1]: 19.2 µM (≈ 7.16 µg/mL)

Fc1ccc(C(F)(F)F)cc1-c1csc(Nc2cccc(Cl)c2)n1
MIC [1]: 30.1 µM (≈ 11.2 µg/mL)

Fc1ccc(C(F)(F)F)cc1-c1csc(Nc2ccccc2Cl)n1
MIC [1]: > 128 µM

Fc1ccc(C(F)(F)F)cc1-c1csc(Nc2ccc(Cl)cc2Cl)n1
MIC [1]: > 128 µM

Fc1ccc(C(F)(F)F)cc1-c1csc(Nc2cc(Cl)cc(Cl)c2)n1
selectivity ratio [5]: 3.3
IC50 [2]: 50 µM
MIC [4]: 15.2 µM
MIC [1]: 15 µM (≈ 6.11 µg/mL)

Cc1cc(C)cc(Nc2nc(-c3cc(C(F)(F)F)ccc3F)cs2)c1
MIC [1]: 30.1 µM (≈ 11 µg/mL)

Cc1ccc(Nc2nc(-c3cc(C(F)(F)F)ccc3F)cs2)c(Cl)c1
MIC [1]: > 128 µM

Fc1ccc(Nc2nc(-c3cc(C(F)(F)F)ccc3F)cs2)cc1
MIC [1]: 59.5 µM (≈ 21.2 µg/mL)

Cc1ccc(Nc2nc(-c3cc(C(F)(F)F)ccc3F)cs2)c(C)c1
MIC [1]: 30.8 µM (≈ 11.3 µg/mL)

CCN(c1cc(Cl)cc(Cl)c1)c1nc(-c2cc(C(F)(F)F)ccc2F)cs1
MIC [1]: > 128 µM

COc1ccc(-c2csc(Nc3cc(Cl)cc(Cl)c3)n2)cc1
MIC [1]: 15.6 µM (≈ 5.48 µg/mL)

Cc1ccc(Nc2nc(-c3ccc(C(F)(F)F)cc3)cs2)cc1
MIC [1]: > 128 µM

Cc1ccc(Nc2nc(-c3ccc(Cl)cc3)cs2)cc1
MIC [1]: > 128 µM

Cc1ccc(Nc2nc(-c3ccccc3Cl)cs2)cc1
MIC [1]: > 128 µM

Cc1ccc(Nc2nc(-c3ccc(C)cc3)cs2)cc1
MIC [1]: > 128 µM

Cc1ccc(Nc2nc(-c3ccccc3)cs2)cc1
MIC [1]: 63.8 µM (≈ 17 µg/mL)

Cc1ccc(Nc2nc(-c3ccc(O)cc3)cs2)cc1
MIC [1]: > 128 µM

Clc1cc(Cl)cc(Nc2nc(-c3ccccc3)cs2)c1
MIC [1]: 28.6 µM (≈ 9.19 µg/mL)

Cc1sc(Nc2cc(Cl)cc(Cl)c2)nc1-c1ccccc1
MIC [1]: 28.9 µM (≈ 9.69 µg/mL)

Clc1cc(Cl)cc(Nc2nc(-c3ccccc3)c(-c3ccccc3)s2)c1
MIC [1]: > 128 µM

NNC(=O)c1ccncc1 [ISONIAZID]
MIC [1]: 0.4 µM (≈ 0.0549 µg/mL)

O=[N+]([O-])c1cn2c(n1)OC[C@@H](OCc1ccc(OC(F)(F)F)cc1)C2 [PRETOMANID]
MIC [1]: 0.8 µM (≈ 0.287 µg/mL)

CO[C@H]1/C=C/O[C@@]2(C)Oc3c(C)c(O)c4c(O)c(c(/C=N/N5CCN(C)CC5)c(O)c4c3C2=O)NC(=O)/C(C)=C\C=C\[C@H](C)[C@H](O)[C@@H](C)[C@@H](O)[C@@H](C)[C@H](OC(C)=O)[C@@H]1C [RIFAMPIN]
MIC [1]: 0.1 µM (≈ 0.0823 µg/mL)

CN[C@@H]1[C@H](O[C@H]2[C@H](O[C@H]3[C@H](O)[C@@H](O)[C@H](N=C(N)N)[C@@H](O)[C@@H]3N=C(N)N)O[C@@H](C)[C@]2(O)C=O)O[C@@H](CO)[C@H](O)[C@H]1O [STREPTOMYCIN]
MIC [1]: 0.3 µM (≈ 0.174 µg/mL)
